IDH1 R132H inh = IDH1 R132H (human) inhibition | O75874 | IDH1 R132H reductase, diaphorase/resazurin fluorescence, 60 min | inhibition, % at 10 µM | hit rate 0.18% among 70,000; in the data active = inhibition above about 34%; inconclusive = no clear call, values can overlap the other calls; inactive = below about 11%
Target sequence (O75874 whole entry R132H): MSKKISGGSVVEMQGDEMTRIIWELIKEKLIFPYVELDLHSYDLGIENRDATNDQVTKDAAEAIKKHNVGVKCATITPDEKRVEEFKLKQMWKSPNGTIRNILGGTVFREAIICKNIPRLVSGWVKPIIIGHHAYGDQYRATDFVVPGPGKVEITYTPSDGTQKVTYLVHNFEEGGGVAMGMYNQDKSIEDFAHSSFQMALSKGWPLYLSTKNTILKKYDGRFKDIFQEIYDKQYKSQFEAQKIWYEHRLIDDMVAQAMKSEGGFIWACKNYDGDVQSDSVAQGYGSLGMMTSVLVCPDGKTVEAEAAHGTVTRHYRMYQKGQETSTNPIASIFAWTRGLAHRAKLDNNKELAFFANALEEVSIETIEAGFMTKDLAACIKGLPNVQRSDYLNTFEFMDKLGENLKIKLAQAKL
T cruzi growth-1 = inhibitors of T. cruzi proliferation; hit rate 5.9% among 77,000; T. cruzi beta-gal in NIH3T3, GalScreen luminescence, 90 h; inhibition, % at 8.34 µM; AID 624255;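 active = mean inhibition above about 93%, with at least 55% of replicates each passing it, limit read from the data, passing the limit was not always enough; inconclusive = only one of those two conditions holds; inactive = neither condition holds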
KDM4C inh = KDM4C (human) demethylase inhibition; Q9H3R0; GST-KDM4C 2-372, H3K9me3 peptide, LANCE TR-FRET; inhibition, % at 12.5 µM; hit rate 0.15% among 96,000;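 active = mean replicate inhibition above about 25%, with at least 55% of replicates also reaching it, limit read from the data, passing the limit was not always enough; inconclusive = only one of those two conditions met; inactive = neither condition met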
Target sequence (Q9H3R0 2-372 limits assumed): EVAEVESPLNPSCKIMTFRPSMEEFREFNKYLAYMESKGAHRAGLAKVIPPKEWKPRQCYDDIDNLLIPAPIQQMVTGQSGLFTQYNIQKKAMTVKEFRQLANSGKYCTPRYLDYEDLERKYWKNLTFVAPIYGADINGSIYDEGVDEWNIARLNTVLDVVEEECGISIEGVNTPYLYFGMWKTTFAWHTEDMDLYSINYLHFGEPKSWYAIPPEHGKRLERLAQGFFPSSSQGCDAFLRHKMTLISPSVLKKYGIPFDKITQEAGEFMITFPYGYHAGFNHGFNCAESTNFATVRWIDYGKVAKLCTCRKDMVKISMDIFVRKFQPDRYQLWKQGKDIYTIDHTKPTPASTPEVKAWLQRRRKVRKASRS
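reagent = H3K9me3 peptide substrate, Fe(II), 2-oxoglutarate | system = GST-tagged GASC-1 (JMJD2C) catalytic fragment, aa 2-372 | amount = enzyme final amount 10 nM | read-out = Fall in 671/618 emission ratio as inhibition | medium = HEPES buffer, pH 7.5, plus ascorbate | schedule = 30 min reaction, 60 min detection, RT | measured by = LANCE TR-FRET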
T cruzi growth-2 = inhibitors of T. cruzi proliferation. shares compounds with T cruzi growth-1. T. cruzi beta-gal in NIH3T3, GalScreen luminescence, 90 h. inhibition, % at 8.35 µM. hit rate 72% among 5,600. AID 651739;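 active = mean replicate inhibition above about 95% and at least 55% of replicates individually reaching it, limit read from the data; inconclusive = only one of the two criteria is met; inactive = neither criterion is met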
T cruzi growth-3 = inhibitors of T. cruzi proliferation | shares compounds with T cruzi growth-1 | T. cruzi beta-gal in NIH3T3, GalScreen luminescence, 90 h | inhibition, % at 2.09 µM | hit rate 21% among 5,600 | AID 651740;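 active = mean inhibition above about 95%, with at least 55% of replicates also reaching it, limit read from the data; inconclusive = meets just one of the two conditions; inactive = meets neither condition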
NIH3T3 tox = kills mouse NIH/3T3 fibroblasts; shares compounds with T cruzi growth-1; NIH/3T3 viability, CellTiter-Glo ATP luminescence, 90 h; cytotoxicity (signal decrease), % at 8.35 µM; hit rate 14% among 5,600; AID 651742;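 active = mean signal decrease across replicates above about 35% based on untreated-well scatter, with enough replicates individually passing, limit read from the data; inconclusive = no rule stated though some were filed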
3T3 cytotox 2 = kills mouse NIH/3T3 fibroblasts; shares compounds with T cruzi growth-1; NIH/3T3 viability, CellTiter-Glo ATP luminescence, 90 h; inhibition, % at 24.9 µM; hit rate 56% among 5,600; AID 651744;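 active = mean loss of cell viability signal at or above a set limit, and enough replicates individually reaching it; inconclusive = meets only the mean limit or only the replicate share; inactive = meets neither condition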
Large screens that a line does not name were inactive (follow-up assays come after a bar, where shown). Many of the other results were omitted from the sample, so hits are more common in it than they were.

N#Cc1ccc(-c2ccc3c(c2)[C@H]2[C@H](CCN2C(=O)C2CC2)[C@@H](CO)N3)cc1	T cruzi growth-1 105, KDM4C inh inconclusive (no result: IDH1 R132H inh) | T cruzi growth-2 inconclusive | T cruzi growth-3 inactive | NIH3T3 tox inactive | 3T3 cytotox 2 32
N#Cc1ccc(-c2ccc([C@H]3[C@@H](CO)N4CCCCN(C(=O)Nc5ccc(F)cc5)C[C@H]34)cc2)cc1	T cruzi growth-1 98 (no result: IDH1 R132H inh) | T cruzi growth-2 105 | T cruzi growth-3 105 | NIH3T3 tox inactive | 3T3 cytotox 2 104
C[C@@H]1CCCCO[C@@H](CN(C)C(=O)Nc2ccc3c(c2)OCO3)[C@H](C)CN([C@H](C)CO)C(=O)c2cc(NC(=O)Nc3ccc(C(F)(F)F)cc3)ccc2O1	none
CO[C@@H]1CN(C)C(=O)c2cc(NC(=O)C3CCOCC3)ccc2OC[C@@H](C)N(CC2CCOCC2)C[C@H]1C	none
CN1C[C@H]2[C@@H](c3ccccc31)[C@H](CO)N2C(=O)Nc1ccccc1	none (no result: IDH1 R132H inh)
CCCN(C)C[C@H]1Oc2cc(C#Cc3ccccc3)ccc2S(=O)(=O)N([C@@H](C)CO)C[C@H]1C	none
O=S(=O)(Cc1ccccc1)N1CCCCN2[C@@H](CO)[C@H](c3ccc(-c4ccc(F)cc4)cc3)[C@@H]2C1	none (no result: IDH1 R132H inh)
Cc1ccc(-c2ccc([C@H]3[C@@H](CO)N4CCCCN(S(=O)(=O)c5ccccc5C)C[C@@H]34)cc2)cc1	none (no result: IDH1 R132H inh)
O=C(NCC[C@@H]1CC[C@H](NC(=O)C2CCCCC2)[C@H](CO)O1)c1cnccn1	none (no result: T cruzi growth-1)
O=S(=O)(c1ccccc1)N1CC[C@H]2[C@H](CO)Nc3ccc(C#Cc4ccccc4F)cc3[C@H]21	none (no result: IDH1 R132H inh, T cruzi growth-1)
O=S(=O)(Cc1ccccc1)N1CCCCN2[C@H](C1)[C@H](c1ccc(-c3cncnc3)cc1)[C@@H]2CO	none (no result: IDH1 R132H inh)
CO[C@@H]1CN(C)C(=O)c2ccc(NC(=O)C3CCC3)cc2OC[C@H](C)N(CC2CCCCC2)C[C@@H]1C	none
C[C@H](CO)N1C[C@H](C)[C@@H](CN(C)C(=O)Nc2ccc(F)cc2)Oc2ccc(NS(=O)(=O)c3cn(C)cn3)cc2CC1=O	none
CCCNC(=O)N1CC2(C1)[C@H](c1ccccc1)[C@H](CO)N2C(=O)C1CC1	none (no result: IDH1 R132H inh, T cruzi growth-1)
CN(C)C(=O)c1cccc(-c2ccc([C@@H]3[C@@H](C#N)N(C(=O)C4CCC4)[C@H]3CO)cc2)c1	none (no result: IDH1 R132H inh)
Cc1ccc(S(=O)(=O)Nc2ccc3c(c2)C(=O)N([C@@H](C)CO)C[C@H](C)[C@@H](CN(C)C)OCCCC[C@@H](C)O3)cc1	none
C[C@H](CO)N1C[C@H](C)[C@@H](CN(C)C(=O)Nc2ccccc2)Oc2cc(C#Cc3ccccc3)ccc2S1(=O)=O	T cruzi growth-1 118 | T cruzi growth-2 105 | T cruzi growth-3 inactive | NIH3T3 tox inactive | 3T3 cytotox 2 inactive
C[C@@H]1CN([C@H](C)CO)S(=O)(=O)c2ccc(C3=CCCCC3)cc2O[C@H]1CN(C)Cc1ccccc1	T cruzi growth-1 119 | T cruzi growth-2 inactive | T cruzi growth-3 101 | NIH3T3 tox 78 | 3T3 cytotox 2 106
COc1ccc(NC(=O)Nc2ccc3c(c2)C(=O)N([C@H](C)CO)C[C@@H](C)[C@H](CN(C)Cc2ccc4c(c2)OCO4)OCCCC[C@@H](C)O3)cc1	T cruzi growth-1 101 (no result: IDH1 R132H inh) | T cruzi growth-2 inactive | T cruzi growth-3 inactive | NIH3T3 tox inconclusive | 3T3 cytotox 2 106
CN1[C@@H]2c3ccc(-c4cccc(F)c4)c(=O)n3C[C@@H]2[C@@H](CO)[C@@H]1C(=O)NC1CCCCC1	none (no result: IDH1 R132H inh)
CCc1cnc(N2[C@@H](C#N)[C@@H](c3ccc(C4=CCCCC4)cc3)[C@@H]2CO)s1	T cruzi growth-1 100 (no result: IDH1 R132H inh) | T cruzi growth-2 96 | T cruzi growth-3 inactive | NIH3T3 tox inconclusive | 3T3 cytotox 2 60
C[C@H](CO)N1C[C@H](C)[C@@H](CN(C)Cc2ccc(Cl)c(Cl)c2)Oc2c(NC(=O)c3ccncc3)cccc2C1=O	none
C[C@H](CO)N1C[C@H](C)[C@@H](CN(C)Cc2ccc(C(F)(F)F)cc2)Oc2ccc(NS(=O)(=O)c3ccccc3)cc2C1=O	none
COc1ccccc1OCC(=O)Nc1cccc(-c2nc3ccccc3s2)c1	none (no result: T cruzi growth-1, KDM4C inh)
O=C(Nc1ccc(F)cc1)N1CCCCN2[C@@H](CO)[C@@H](c3ccc(-c4ccccc4F)cc3)[C@@H]2C1	T cruzi growth-1 103 (no result: IDH1 R132H inh, KDM4C inh) | T cruzi growth-2 inactive | T cruzi growth-3 106 | NIH3T3 tox 106 | 3T3 cytotox 2 104
C[C@@H]1CN([C@H](C)CO)C(=O)c2cc(NS(=O)(=O)c3ccc(F)cc3)ccc2O[C@@H]1CN(C)Cc1ccc(C(F)(F)F)cc1	none (no result: IDH1 R132H inh)
CN(C)C(=O)C[C@@H]1C[C@@H]2c3cc(NS(C)(=O)=O)ccc3O[C@@H]2[C@H](CO)O1	none
Cc1cccc(-c2ccc([C@H]3[C@@H](CO)N4CCCCN(S(=O)(=O)c5ccccc5C)C[C@@H]34)cc2)c1	T cruzi growth-1 111 (no result: IDH1 R132H inh) | T cruzi growth-2 112 | T cruzi growth-3 inactive | NIH3T3 tox inactive | 3T3 cytotox 2 inactive
COc1ccc(S(=O)(=O)N(C)C[C@@H]2Oc3ncc(-c4ccc(F)cc4)cc3C(=O)N([C@H](C)CO)C[C@@H]2C)cc1	none
C[C@@H]1CN([C@H](C)CO)C(=O)c2cc(NS(=O)(=O)c3ccc(Cl)cc3)ccc2O[C@@H]1CN(C)Cc1ccc(C(F)(F)F)cc1	T cruzi growth-1 128 | T cruzi growth-2 inconclusive | T cruzi growth-3 inactive | NIH3T3 tox 94 | 3T3 cytotox 2 103
COc1ccc(NC(=O)Nc2ccc3c(c2)C(=O)N([C@@H](C)CO)C[C@@H](C)[C@@H](CN(C)Cc2ccc4c(c2)OCO4)OCCCC[C@H](C)O3)cc1	none (no result: IDH1 R132H inh)
C[C@H](CO)N1C[C@H](C)[C@H](CN(C)S(=O)(=O)c2ccccc2C#N)OCc2ccccc2-c2c(n(C)c3ccccc23)C1=O	T cruzi growth-1 108.5 (no result: IDH1 R132H inh) | T cruzi growth-2 inconclusive | T cruzi growth-3 inactive | NIH3T3 tox inactive | 3T3 cytotox 2 46.2
C[C@@H]1CN([C@H](C)CO)C(=O)c2cc(NS(=O)(=O)c3cccs3)ccc2O[C@@H](C)CCCCO[C@H]1CN(C)C(=O)C1CCCCC1	none (no result: T cruzi growth-1)
COc1cccc(-c2ccc([C@@H]3[C@@H](CO)N4CCCCN(C(=O)c5ccc6c(c5)OCO6)C[C@@H]34)cc2)c1	T cruzi growth-1 inconclusive (no result: IDH1 R132H inh) | T cruzi growth-2 103.8 | T cruzi growth-3 inactive | NIH3T3 tox inactive | 3T3 cytotox 2 56.1
COc1ccc(NC(=O)Nc2ccc3c(c2)C(=O)N([C@@H](C)CO)C[C@H](C)[C@H](CN(C)Cc2ccc4c(c2)OCO4)OCCCC[C@@H](C)O3)cc1	T cruzi growth-1 103 | T cruzi growth-2 103 | T cruzi growth-3 inactive | NIH3T3 tox inactive | 3T3 cytotox 2 inactive
OC[C@H]1[C@H](c2ccc(/C=C/c3ccccc3)cc2)[C@@H]2CN(Cc3cccnc3)CCCCN12	T cruzi growth-1 104 (no result: IDH1 R132H inh) | T cruzi growth-2 108 | T cruzi growth-3 inactive | NIH3T3 tox inactive | 3T3 cytotox 2 104
COc1ccc(NC(=O)Nc2ccc3c(c2)C(=O)N([C@@H](C)CO)C[C@@H](C)[C@@H](CN(C)Cc2ccc4c(c2)OCO4)OCCCC[C@@H](C)O3)cc1	none
COc1ccc(S(=O)(=O)N(C)C[C@@H]2Oc3cc(C#CC4CCCC4)ccc3S(=O)(=O)N([C@@H](C)CO)C[C@H]2C)cc1	none (no result: IDH1 R132H inh)

High-throughput results (PubChem BioAssay)
